Assay results reported in ChEMBL document CHEMBL2331191, “Design and synthesis of novel 1,2,3-triazole-dithiocarbamate hybrids as potential anticancer agents” (Eur J Med Chem, 2013).

Legend:
Format in all cases: functional, cell-based
MCF7 = assay: Cytotoxicity against human MCF7 cells assessed as growth inhibition after 72 hrs by MTT assay; details: MCF7, 72 h
Summary of the method: (§1)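 Exponentially growing cells were seeded at 5×10^3 per well and held 24 h at 37 °C. Medium was then replaced with fresh medium containing a range of concentrations, and cells were exposed for 72 h. MTT (5 mg/mL) was added for 4 h at 37 °C, formazan was dissolved in DMSO and A570 was read. Triplicate wells per concentration, three experiments. IC50 was taken from dose–response curves of inhibition ratio.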

PC-3 = assay: Cytotoxicity against human PC3 cells assessed as growth inhibition after 72 hrs by MTT assay; details: PC-3, 72 h; summary of the method: as §1
MGC-803 = assay: Cytotoxicity against human MGC803 cells assessed as growth inhibition after 72 hrs by MTT assay; details: MGC-803, 72 h; summary of the method: as §1
[1] = Cytotoxicity against human EC109 cells assessed as growth inhibition after 72 hrs by MTT assay; details: ECa-109, 72 h; summary of the method: as §1

SMILES | IC50 (MCF7) | IC50 (PC-3) | IC50 (MGC-803) | IC50 [1]
Cc1cc(=O)oc2cc(OCCn3cc(CSC(=S)N4CCN(C(=O)OC(C)(C)C)CC4)nn3)ccc12 | 90.4 µM | > 128 µM | 76.9 µM | > 128 µM
Cc1ccc(-n2cc(CSC(=S)N3CCN(C(=O)OC(C)(C)C)CC3)nn2)cc1 | 74.2 µM | > 128 µM | 48.3 µM | 114 µM
CC(C)(C)OC(=O)N1CCN(C(=S)SCc2cn(-c3ccccc3F)nn2)CC1 | 89.6 µM | > 128 µM | 119 µM | > 128 µM
COc1cc(Cn2cc(CSC(=S)N3CCN(C(=O)OC(C)(C)C)CC3)nn2)cc(OC)c1OC | 22.7 µM | > 128 µM | 27.3 µM | 44.4 µM
Cc1ccc(Cn2cc(CSC(=S)N3CCN(C(=O)OCc4ccccc4)CC3)nn2)cc1 | 37.8 µM | > 128 µM | 9.37 µM | 32.6 µM
O=C(OCc1ccccc1)N1CCN(C(=S)SCc2cn(Cc3ccc(F)cc3)nn2)CC1 | 10.3 µM | > 128 µM | 17.6 µM | 32 µM
CC(C)(C)OC(=O)N1CCN(C(=S)SCc2cn(Cc3ccc(F)cc3)nn2)CC1 | 3.34 µM | > 128 µM | 1.93 µM | 58.9 µM
S=C(SCc1cn(Cc2ccc(Cl)cc2)nn1)N1CCNCC1 |  | > 128 µM |  | > 128 µM
COc1ccc(Cn2cc(CSC(=S)N3CCN(C(=O)OC(C)(C)C)CC3)nn2)cc1 | 4.96 µM | > 128 µM | 22.8 µM | 36.8 µM
CC(C)(C)OC(=O)N1CCN(C(=S)SCc2cn(-c3cccc(C(F)(F)F)c3)nn2)CC1 | 80.4 µM | > 128 µM | 66.8 µM | 69.3 µM
S=C(SCc1cn(Cc2ccc(Cl)c(Cl)c2)nn1)N1CCNCC1 |  |  |  | > 128 µM
O=C(OCc1ccccc1)N1CCN(C(=S)SCc2cn(Cc3ccc(Cl)cc3)nn2)CC1 | 27.5 µM | > 128 µM | 31.3 µM | > 128 µM
CC(C)(C)OC(=O)N1CCN(C(=S)SCc2cn(Cc3ccccc3F)nn2)CC1 | 5.67 µM | 11.6 µM |  | 2.44 µM
COc1cc(Cn2cc(CSC(=S)N3CCN(C(=O)OCc4ccccc4)CC3)nn2)cc(OC)c1OC | > 128 µM | > 128 µM | 10.9 µM | > 128 µM
COc1ccc(Cn2cc(CSC(=S)N3CCN(C(=O)OCc4ccccc4)CC3)nn2)cc1 | 30.5 µM | > 128 µM | 23.8 µM | 58.3 µM
Fc1ccc(Cn2cc(CSC(=S)N3CCNCC3)nn2)cc1 | 49.9 µM | > 128 µM | 32.5 µM | > 128 µM

SMILES | IC50 (MCF7) | IC50 (PC-3) | IC50 (MGC-803) | IC50 [1]
CC(C)(C)OC(=O)N1CCN(C(=S)SCc2cn(Cc3ccc(Cl)cc3)nn2)CC1 | 2.96 µM | > 128 µM | 9.79 µM | > 128 µM
O=C(OCc1ccccc1)N1CCN(C(=S)SCc2cn(Cc3ccccc3F)nn2)CC1 | 7.95 µM | 68.3 µM | 5.06 µM | 27 µM
CC(C)(C)OC(=O)N1CCN(C(=S)SCc2cn(CCOc3ccc4ccc(=O)oc4c3)nn2)CC1 | 79.8 µM | > 128 µM | 67 µM | > 128 µM
O=C(OCc1ccccc1)N1CCN(C(=S)SCc2cn(Cc3ccccc3Cl)nn2)CC1 | 21.4 µM | > 128 µM | 15.5 µM | 56.8 µM
COc1ccc(Cn2cc(CSC(=S)N3CCNCC3)nn2)cc1 |  | > 128 µM |  | > 128 µM
S=C(SCc1cn(Cc2ccccc2Cl)nn1)N1CCNCC1 | 38.9 µM |  | 45.2 µM | > 128 µM
O=C(OCc1ccccc1)N1CCN(C(=S)SCc2cn(Cc3ccc(Cl)c(Cl)c3)nn2)CC1 | 10.6 µM | > 128 µM | 7.14 µM | 29.4 µM
Cc1ccc(Cn2cc(CSC(=S)N3CCN(C(=O)OC(C)(C)C)CC3)nn2)cc1 | 19.7 µM | 17.2 µM | 3.49 µM | 47.9 µM
CC(C)(C)OC(=O)N1CCN(C(=S)SCc2cn(Cc3ccc(Cl)c(Cl)c3)nn2)CC1 | 19.1 µM | > 128 µM | 33.7 µM | > 128 µM
COc1cc(Cn2cc(CSC(=S)N3CCNCC3)nn2)cc(OC)c1OC |  | > 128 µM |  | > 128 µM
O=c1[nH]cc(F)c(=O)[nH]1 [FLUOROURACIL] |  | 27.1 µM | 7.01 µM | 3.34 µM
Cc1ccc(Cn2cc(CSC(=S)N3CCNCC3)nn2)cc1 | 53.2 µM | 19.8 µM | 64.3 µM | > 128 µM
Fc1ccccc1Cn1cc(CSC(=S)N2CCNCC2)nn1 | 33.2 µM | 56.2 µM | 19.4 µM | > 128 µM
COc1ccc(-n2cc(CSC(=S)N3CCN(C(=O)OC(C)(C)C)CC3)nn2)cc1 | 93 µM | > 128 µM | 87.3 µM | > 128 µM
CC(C)(C)OC(=O)N1CCN(C(=S)SCc2cn(Cc3cc(=O)oc4cc(O)ccc34)nn2)CC1 | 10.4 µM | 36.8 µM | 4.96 µM | > 128 µM
